Test results as given in ChEMBL document CHEMBL2169803, “Brain Penetrant LRRK2 Inhibitor” (ACS Med Chem Lett, 2012).
Activity calls are given as the source filed them. The calls are words filed in the database; no cut-off is given here.

Legend:
Mus musculus [1] = assay: Inhibition of LRRK2 in C57BL/6 mouse brain at 100 mg/kg, ip by ADP-acylphosphate probe-based mass spectrometry relative to vehicle-treated control; format: functional
How it was run: (§1)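 KiNativ chemical proteomics on brains and spleens from mice dosed intraperitoneally at 3, 10, 30, 50 or 100 mg/kg, compared against vehicle-treated animals. Tissue lysed in 5× volume of detergent-free buffer and labeled with an ADP-acylphosphate probe. After workup and trypsin digestion, probe labeling was quantified by mass spectrometry across >150 protein and lipid kinases. Values reflect 5× dilution relative to intact tissue.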

[2] = molecular target: Leucine-rich repeat serine/threonine-protein kinase 2 (Homo sapiens) (UniProt Q5S007); conditions: HEK293, 1 uM
[3] = tested on: Leucine-rich repeat serine/threonine-protein kinase 2 (Homo sapiens), Q5S007 [G2019S]; conditions: HEK293, 1 uM
[4] = molecular target: Leucine-rich repeat serine/threonine-protein kinase 2 (Mus musculus) (UniProt Q5S006); assay: Inhibition of LRRK2 autophosphorylation at Ser910 and Ser935 Swiss mouse 3T3 cells by immunoblotting analysis; format: cell-based
Leucine-rich repeat serine/threonine-protein kinase 2 (Mus musculus), sequence (Q5S006 whole entry): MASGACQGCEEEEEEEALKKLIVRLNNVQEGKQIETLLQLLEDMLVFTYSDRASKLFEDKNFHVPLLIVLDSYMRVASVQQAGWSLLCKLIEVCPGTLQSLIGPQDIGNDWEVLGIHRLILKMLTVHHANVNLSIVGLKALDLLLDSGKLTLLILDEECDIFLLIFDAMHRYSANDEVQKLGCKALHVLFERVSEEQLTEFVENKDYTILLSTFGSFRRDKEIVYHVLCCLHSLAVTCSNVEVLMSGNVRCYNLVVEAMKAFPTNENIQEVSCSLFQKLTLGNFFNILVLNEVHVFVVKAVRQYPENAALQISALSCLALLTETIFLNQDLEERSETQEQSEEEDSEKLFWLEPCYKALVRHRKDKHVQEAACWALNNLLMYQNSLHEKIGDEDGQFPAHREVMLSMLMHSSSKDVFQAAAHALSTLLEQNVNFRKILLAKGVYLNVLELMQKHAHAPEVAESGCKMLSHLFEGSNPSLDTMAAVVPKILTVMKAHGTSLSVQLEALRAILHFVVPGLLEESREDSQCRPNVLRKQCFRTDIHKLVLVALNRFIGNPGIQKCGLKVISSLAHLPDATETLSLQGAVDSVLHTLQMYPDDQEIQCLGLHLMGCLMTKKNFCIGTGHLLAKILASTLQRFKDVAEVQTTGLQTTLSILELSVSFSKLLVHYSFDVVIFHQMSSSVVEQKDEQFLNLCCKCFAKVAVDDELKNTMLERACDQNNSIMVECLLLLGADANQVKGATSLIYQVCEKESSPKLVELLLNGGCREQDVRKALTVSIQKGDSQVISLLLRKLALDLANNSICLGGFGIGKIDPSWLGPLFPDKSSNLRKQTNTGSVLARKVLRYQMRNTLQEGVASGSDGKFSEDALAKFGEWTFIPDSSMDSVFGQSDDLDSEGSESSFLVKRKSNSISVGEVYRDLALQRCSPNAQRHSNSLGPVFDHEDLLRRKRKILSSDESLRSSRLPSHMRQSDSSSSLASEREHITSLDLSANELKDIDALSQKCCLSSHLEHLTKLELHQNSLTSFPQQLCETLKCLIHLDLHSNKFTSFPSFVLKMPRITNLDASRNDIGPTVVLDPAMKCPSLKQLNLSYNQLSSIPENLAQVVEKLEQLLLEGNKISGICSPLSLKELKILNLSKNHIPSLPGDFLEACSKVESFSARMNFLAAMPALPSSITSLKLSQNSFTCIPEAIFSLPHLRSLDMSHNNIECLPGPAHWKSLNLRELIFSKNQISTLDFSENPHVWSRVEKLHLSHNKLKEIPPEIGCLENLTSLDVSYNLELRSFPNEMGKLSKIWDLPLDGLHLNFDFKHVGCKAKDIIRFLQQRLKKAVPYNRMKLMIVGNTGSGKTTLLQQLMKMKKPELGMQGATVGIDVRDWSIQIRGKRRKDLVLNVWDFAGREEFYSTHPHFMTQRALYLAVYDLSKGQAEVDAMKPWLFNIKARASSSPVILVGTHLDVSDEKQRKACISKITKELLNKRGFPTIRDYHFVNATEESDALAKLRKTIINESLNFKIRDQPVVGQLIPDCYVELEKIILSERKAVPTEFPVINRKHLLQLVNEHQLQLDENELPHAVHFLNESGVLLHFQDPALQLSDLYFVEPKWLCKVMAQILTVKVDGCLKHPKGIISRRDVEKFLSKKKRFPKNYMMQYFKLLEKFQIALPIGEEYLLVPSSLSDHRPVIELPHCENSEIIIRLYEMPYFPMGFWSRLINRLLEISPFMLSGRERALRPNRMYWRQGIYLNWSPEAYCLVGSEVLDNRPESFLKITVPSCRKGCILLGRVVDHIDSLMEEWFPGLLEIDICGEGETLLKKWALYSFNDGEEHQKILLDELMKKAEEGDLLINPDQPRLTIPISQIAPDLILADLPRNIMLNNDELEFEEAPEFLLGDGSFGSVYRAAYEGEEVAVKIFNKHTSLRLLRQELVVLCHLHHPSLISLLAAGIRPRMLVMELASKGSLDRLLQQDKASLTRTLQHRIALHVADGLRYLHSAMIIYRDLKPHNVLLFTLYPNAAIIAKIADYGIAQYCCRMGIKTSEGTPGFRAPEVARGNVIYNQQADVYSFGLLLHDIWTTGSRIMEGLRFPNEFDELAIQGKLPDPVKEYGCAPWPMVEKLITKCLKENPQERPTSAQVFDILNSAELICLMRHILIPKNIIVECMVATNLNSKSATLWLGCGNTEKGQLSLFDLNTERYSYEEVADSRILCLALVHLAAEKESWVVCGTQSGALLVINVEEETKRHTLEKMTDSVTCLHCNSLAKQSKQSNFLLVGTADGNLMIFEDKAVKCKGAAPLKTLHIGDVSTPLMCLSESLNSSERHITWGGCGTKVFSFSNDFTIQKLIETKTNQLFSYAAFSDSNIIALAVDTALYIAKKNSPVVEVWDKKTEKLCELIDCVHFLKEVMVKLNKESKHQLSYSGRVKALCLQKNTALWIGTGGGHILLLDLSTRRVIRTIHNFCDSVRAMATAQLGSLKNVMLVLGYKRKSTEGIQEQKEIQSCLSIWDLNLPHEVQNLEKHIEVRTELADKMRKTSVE
How it was run: (§2)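 Mouse Swiss 3T3 cells or mouse embryonic fibroblasts were treated with DMSO or increasing concentrations of compound for 90 min. Lysates were immunoblotted for LRRK2 phospho-Ser910, phospho-Ser935 and total LRRK2. Immunoblots were run in duplicate and are representative of at least two independent experiments.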

[5] = molecular target: T1, MAP kinase-interacting serine/threonine-protein kinase 2 (Homo sapiens, UniProt Q9HBH9); assay: Inhibition of MNK2 at 10 uM by radiometric assay
How it was run: (§3)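 Dundee panel of 138 kinases screened at 10 μM compound using radioactivity-based enzymatic assays. Activity was expressed relative to DMSO control.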
Target sequence in this assay (Q9HBH9 whole entry, looked up): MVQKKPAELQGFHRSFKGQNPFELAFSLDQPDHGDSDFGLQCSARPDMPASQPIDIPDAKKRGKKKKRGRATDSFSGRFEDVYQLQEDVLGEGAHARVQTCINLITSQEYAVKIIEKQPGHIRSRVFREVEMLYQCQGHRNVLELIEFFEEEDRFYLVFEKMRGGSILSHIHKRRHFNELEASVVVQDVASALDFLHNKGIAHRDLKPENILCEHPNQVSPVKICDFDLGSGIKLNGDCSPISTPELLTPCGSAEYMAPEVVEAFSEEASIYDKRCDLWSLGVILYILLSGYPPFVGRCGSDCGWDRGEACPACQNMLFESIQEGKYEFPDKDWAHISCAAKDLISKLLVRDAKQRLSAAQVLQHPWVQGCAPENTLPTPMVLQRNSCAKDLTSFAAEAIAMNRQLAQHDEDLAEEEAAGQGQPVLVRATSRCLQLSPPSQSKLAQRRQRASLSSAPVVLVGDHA

[6] = molecular target: T2, Mitogen-activated protein kinase kinase kinase 9 (Homo sapiens, UniProt P80192); assay: Inhibition of MLK1 at 10 uM by radiometric assay; how it was run: as §3
Target sequence in this assay (P80192 whole entry, looked up): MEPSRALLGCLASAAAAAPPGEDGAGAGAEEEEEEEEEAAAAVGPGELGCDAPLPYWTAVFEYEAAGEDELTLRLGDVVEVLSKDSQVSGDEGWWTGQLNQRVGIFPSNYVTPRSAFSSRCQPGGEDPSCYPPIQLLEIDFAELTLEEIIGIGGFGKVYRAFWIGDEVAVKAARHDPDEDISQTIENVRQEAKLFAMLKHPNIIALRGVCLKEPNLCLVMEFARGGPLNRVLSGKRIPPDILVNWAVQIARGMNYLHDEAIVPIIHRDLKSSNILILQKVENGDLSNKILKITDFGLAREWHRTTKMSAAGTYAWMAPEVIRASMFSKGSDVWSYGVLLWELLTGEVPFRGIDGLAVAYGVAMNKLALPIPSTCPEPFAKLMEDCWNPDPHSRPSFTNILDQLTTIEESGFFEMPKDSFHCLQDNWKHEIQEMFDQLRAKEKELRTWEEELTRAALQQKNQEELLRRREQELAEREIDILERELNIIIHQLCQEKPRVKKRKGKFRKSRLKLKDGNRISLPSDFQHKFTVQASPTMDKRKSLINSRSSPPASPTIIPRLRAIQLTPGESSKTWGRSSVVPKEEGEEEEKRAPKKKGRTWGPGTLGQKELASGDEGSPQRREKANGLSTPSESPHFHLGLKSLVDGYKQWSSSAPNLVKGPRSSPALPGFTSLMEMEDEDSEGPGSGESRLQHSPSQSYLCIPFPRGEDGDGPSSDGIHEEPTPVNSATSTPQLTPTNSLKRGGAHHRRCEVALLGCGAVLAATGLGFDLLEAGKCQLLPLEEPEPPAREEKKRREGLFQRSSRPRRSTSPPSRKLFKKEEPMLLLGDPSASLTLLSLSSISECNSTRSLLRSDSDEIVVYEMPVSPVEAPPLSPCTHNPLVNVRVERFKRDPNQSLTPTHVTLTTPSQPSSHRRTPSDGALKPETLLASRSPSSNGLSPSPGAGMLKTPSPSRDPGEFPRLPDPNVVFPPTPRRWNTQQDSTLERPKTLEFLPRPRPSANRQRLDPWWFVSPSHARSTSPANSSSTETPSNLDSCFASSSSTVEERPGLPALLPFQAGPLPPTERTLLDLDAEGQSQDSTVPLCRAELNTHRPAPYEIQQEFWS

[7] = Oral bioavailability in mouse at 10 mg/kg; format: ADME, organism-based; conditions: in vivo
How it was run: (§4)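 Mouse pharmacokinetics run by a contract lab; parameters reported include oral bioavailability (%F), plasma AUClast and half-life. Full PK parameter set is given in the Supporting Information.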

Liver = assay: Half life in mouse liver microsomes at 1 uM; format: ADME, Microsome
How it was run: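 Metabolic stability determined by incubation with mouse liver microsomes; half-life (T1/2) reported in minutes.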

Mus musculus [8] = assay: Inhibition of TBK1 in C57BL/6 mouse brain at 50 and 100 mg/kg, ip by ADP-acylphosphate probe-based mass spectrometry relative to vehicle-treated control; format: functional; conditions: C57BL/6, ip, route intraperitoneal; how it was run: as §1
Mus musculus [9] = assay: Inhibition of LRRK2 autophosphorylation at Ser910 and Ser935 in C57BL/6 mouse brain at 30 mg/kg, ip by immunoblotting analysis relative to vehicle-treated control; format: functional, organism-based; set-up: dose 30 mg/kg
Mus musculus [10] = assay: Inhibition of LRRK2 in C57BL/6 mouse brain at 50 mg/kg, ip by ADP-acylphosphate probe-based mass spectrometry relative to vehicle-treated control; format: functional; conditions: C57BL/6, Brain, route intraperitoneal; how it was run: as §1
Mus musculus [11] = assay: Inhibition of LRRK2 autophosphorylation at Ser910 and Ser935 in C57BL/6 mouse kidney at 50 mg/kg, ip by immunoblotting analysis relative to vehicle-treated control; format: functional, organism-based; set-up: dose 50 mg/kg
Mus musculus [12] = assay: Inhibition of JNK2 in C57BL/6 mouse brain at 50 and 100 mg/kg, ip by ADP-acylphosphate probe-based mass spectrometry relative to vehicle-treated control; format: functional; conditions: C57BL/6, ip, route intraperitoneal; how it was run: as §1
[13] = tested on: Mast/stem cell growth factor receptor Kit (Homo sapiens), P10721 [L576P]; assay: Inhibition of cKIT L576P mutant at 1 uM by KinomeScan assay
Mus musculus [14] = assay: Inhibition of LRRK2 autophosphorylation at Ser910 and Ser935 in C57BL/6 mouse brain at 100 mg/kg, ip by immunoblotting analysis relative to vehicle-treated control; format: functional, organism-based; set-up: dose 100 mg/kg
Mus musculus [15] = assay: Inhibition of LRRK2 autophosphorylation at Ser910 and Ser935 in C57BL/6 mouse kidney at 100 mg/kg, ip by immunoblotting analysis relative to vehicle-treated control; format: functional, organism-based; set-up: dose 100 mg/kg
Mus musculus [16] = assay: Inhibition of LRRK2 in C57BL/6 mouse brain at 30 mg/kg, ip by ADP-acylphosphate probe-based mass spectrometry relative to vehicle-treated control; format: functional; conditions: C57BL/6, Brain, route intraperitoneal; how it was run: as §1
Mus musculus [17] = assay: Half life in mouse at 1 mg/kg, iv; format: ADME, organism-based; set-up: dose 1 mg/kg, route intravenous; conditions: in vivo; how it was run: as §4
Mus musculus [18] = assay: Inhibition of LRRK2 autophosphorylation at Ser910 and Ser935 in C57BL/6 mouse brain at 10 mg/kg, ip by immunoblotting analysis relative to vehicle-treated control; format: functional, organism-based; set-up: dose 10 mg/kg
Mus musculus [19] = assay: Inhibition of LRRK2 autophosphorylation at Ser910 and Ser935 in C57BL/6 mouse brain at 50 mg/kg, ip by immunoblotting analysis relative to vehicle-treated control; format: functional, organism-based; set-up: dose 50 mg/kg
Mus musculus [20] = assay: Inhibition of JNK1 in ip dosed C57BL/6 mouse brain by ADP-acylphosphate probe-based mass spectrometry; format: functional, organism-based; how it was run: as §1
Mus musculus [21] = assay: Inhibition of LRRK2 autophosphorylation at Ser910 and Ser935 in C57BL/6 mouse spleen at 50 mg/kg, ip by immunoblotting analysis relative to vehicle-treated control; format: functional, organism-based; set-up: dose 50 mg/kg
Mus musculus [22] = assay: Inhibition of LRRK2 in ip dosed C57BL/6 mouse spleen by ADP-acylphosphate probe-based mass spectrometry; format: functional, organism-based; how it was run: as §1
[23] = molecular target: T2, Mitogen-activated protein kinase kinase kinase 9; assay: Inhibition of MLK1 by radiometric assay
How it was run: (§5)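 Radioactivity-based enzymatic kinase assay run in the Dundee profiling panel of 138 kinases. Kinases were first screened at 10 μM inhibitor, with activity expressed relative to a DMSO control. A dose–response analysis then gave the IC50.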
Target sequence in this assay (P80192 whole entry): as the sequence (P80192 whole entry, looked up) above

Mus musculus [24] = assay: Inhibition of LRRK2 in C57BL/6 mouse spleen at 30 to 100 mg/kg, ip by ADP-acylphosphate probe-based mass spectrometry relative to vehicle-treated control; format: functional; conditions: dose mg/kg 30-100; route intraperitoneal; how it was run: as §1
Mus musculus [25] = assay: Inhibition of TBK1 in ip dosed C57BL/6 mouse brain by ADP-acylphosphate probe-based mass spectrometry; format: functional, organism-based; how it was run: as §1
Mus musculus [26] = assay: Inhibition of LRRK2 in ip dosed C57BL/6 mouse brain by ADP-acylphosphate probe-based mass spectrometry; format: functional, organism-based; how it was run: as §1
Mus musculus [27] = assay: Inhibition of LRRK2 autophosphorylation at Ser910 and Ser935 in C57BL/6 mouse spleen at 100 mg/kg, ip by immunoblotting analysis relative to vehicle-treated control; format: functional, organism-based; set-up: dose 100 mg/kg
[28] = molecular target: Leucine-rich repeat serine/threonine-protein kinase 2 (Mus musculus) (UniProt Q5S006); assay: Inhibition of LRRK2 autophosphorylation at Ser910 and Ser935 mouse embryonic fibroblast cells by immunoblotting analysis; format: cell-based; how it was run: as §2
Mus musculus [29] = assay: Inhibition of JNK1 in C57BL/6 mouse brain at 50 and 100 mg/kg, ip by ADP-acylphosphate probe-based mass spectrometry relative to vehicle-treated control; format: functional; conditions: C57BL/6, ip, route intraperitoneal; how it was run: as §1
Mus musculus [30] = assay: Inhibition of JNK3 in ip dosed C57BL/6 mouse brain by ADP-acylphosphate probe-based mass spectrometry; format: functional, organism-based; how it was run: as §1
[31] = molecular target: T1, MAP kinase-interacting serine/threonine-protein kinase 2; assay: Inhibition of MNK2 by radiometric assay; how it was run: as §5
Target sequence in this assay (Q9HBH9 whole entry): as the sequence (Q9HBH9 whole entry, looked up) above

Mus musculus [32] = assay: Inhibition of JNK2 in ip dosed C57BL/6 mouse brain by ADP-acylphosphate probe-based mass spectrometry; format: functional, organism-based; how it was run: as §1
Mus musculus [33] = assay: Inhibition of LRRK2 in C57BL/6 mouse spleen at 10 mg/kg, ip by ADP-acylphosphate probe-based mass spectrometry relative to vehicle-treated control; format: functional; conditions: C57BL/6, Spleen, route intraperitoneal; how it was run: as §1
Mus musculus [34] = assay: Inhibition of LRRK2 in C57BL/6 mouse spleen at 3 mg/kg, ip by ADP-acylphosphate probe-based mass spectrometry relative to vehicle-treated control; format: functional; conditions: C57BL/6, Spleen, route intraperitoneal; how it was run: as §1
Mus musculus [35] = assay: Inhibition of JNK3 in C57BL/6 mouse brain at 50 and 100 mg/kg, ip by ADP-acylphosphate probe-based mass spectrometry relative to vehicle-treated control; format: functional; conditions: C57BL/6, ip, route intraperitoneal; how it was run: as §1
Mus musculus [36] = assay: AUClast in mouse at 10 mg/kg, po; format: ADME, organism-based, Plasma; set-up: time 0 - last, dose 10 mg/kg, route oral; conditions: in vivo; how it was run: as §4

Compound: COc1cc(C(=O)N2CCC(N3CCN(C)CC3)CC2)ccc1Nc1ncc2c(n1)N(C)c1ccccc1C(=O)N2C
- inhibition (Mus musculus [1]): inactive
- inhibition [2]: Active
- inhibition [3]: Active

Compound: CNc1nc(Nc2ccc(C(=O)N3CCOCC3)cc2OC)ncc1Cl
- inhibition in vivo at 100 mg/kg (Mus musculus [1]; C57BL/6, Brain, route intraperitoneal): 70%
- inhibition [4]: Dose-dependent effect
- inhibition [5]: > 80%
- inhibition [6]: > 80%
- bioavailability [7]: 67%
- t1/2 (Liver): 13 min
- inhibition in vivo at 100 mg/kg (Mus musculus [8]): 35%
- inhibition (Mus musculus [9]): Active
- inhibition in vivo at 50 mg/kg (Mus musculus [10]): 70%
- inhibition (Mus musculus [11]): Active
- inhibition in vivo at 100 mg/kg (Mus musculus [12]): 35%
- inhibition [13]: Active
- inhibition (Mus musculus [14]): Active
- inhibition (Mus musculus [15]): Active
- inhibition in vivo at 30 mg/kg (Mus musculus [16]): 40%
- t1/2 (Mus musculus [17]): 7.8 min
- inhibition (Mus musculus [18]): Active
- inhibition (Mus musculus [19]): Active
- inhibition (Mus musculus [20]): Dose-dependent effect
- inhibition (Mus musculus [21]): Active
- inhibition (Mus musculus [22]): Dose-dependent effect
- IC50 [23]: 2100 nM
- inhibition (INH) (Mus musculus [24]): >90%
- inhibition (Mus musculus [25]): Dose-dependent effect
- inhibition (Mus musculus [26]): Dose-dependent effect
- inhibition (Mus musculus [27]): Active
- inhibition [28]: Dose-dependent effect
- inhibition in vivo at 100 mg/kg (Mus musculus [29]): 35%
- inhibition (Mus musculus [30]): Dose-dependent effect
- IC50 [31]: 600 nM
- inhibition (Mus musculus [32]): Dose-dependent effect
- inhibition in vivo at 10 mg/kg (Mus musculus [33]): 80%
- inhibition in vivo at 3 mg/kg (Mus musculus [34]): 40%
- inhibition in vivo at 100 mg/kg (Mus musculus [35]): 35%
- AUClast (Mus musculus [36]): 502 ng·h/mL
